The subject of series [1] is LC-2/ad cells (CCDC6-RET). Description: Cell viability assay. It is filed as cell-based. The note with it: Homo sapiens, 72 h, read-out: IC50 (cell viability).
In another series the test system is TT cells (RET C634W). Description: Cell viability assay. The series is classed as cell-based. The note with it: Homo sapiens, 96 h, read-out: IC50 (cell viability).
Series [2] concerns phospho-RET, phospho-PLCγ, phospho-ERK, phospho-MEK in LC-2/ad cells. The series can be described thus: Western blot of RET pathway phosphorylation. It is filed as cell-based, human. The note with it: 50 nmol/L to 5 μmol/L, 2 hours.
In a further series the test system is LC-2/ad cells. The series can be described thus: Apoptosis assay. The note with it: 24-hour incubation. It is filed as cell-based, human. Summed up:
(§1)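 Cells kept in F-12K or RPMI with 10% (vol/vol) FBS at 37°C in humidified 5% CO2. They were split into 10-cm dishes and, 24 hours later, exposed to a range of test compound concentrations for 24 hours. Lysates were prepared in RIPA buffer. Cleaved caspase-3 and cleaved PARP were detected by standard Western blotting.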

A further series has as its system TT cells. The series can be described thus: Apoptosis assay. The series is classed as cell-based, human. The note with it: 24-hour incubation. Summed up: as §1
Series [3] relates to RET-rearranged lung cancers. The conditions noted are these: cited from earlier work.
For a further series, the system named is HUVEC cells. The conditions noted are these: at 1 μmol/L; cited from earlier work.

As a reminder, the IC50 is the concentration needed to halve the response being measured.

Take `COc1cc2nccc(Oc3ccc(NC(=O)C4(C(=O)Nc5ccc(F)cc5)CC4)cc3)c2cc1OC` [cabozantinib]: the IC50 was found to be 0.098 µM in series [1] and 0.077 µM in the series on TT cells (RET C634W). Besides, the “ERK and MEK phosphorylation” value in series [2] is “able to decrease phospho-ERK and phospho-MEK at as low as 50 nmol/L”. Besides, the “apoptosis (cleaved caspase-3 and cleaved PARP)” value (shortened to “apoptosis”) in the series on LC-2/ad cells was “induced apoptosis”; with TT cells, “no cleavage of caspase-3 and PARP”. The “patients requiring a dose reduction due to drug-related toxicities” value in series [3] (phase II study) is on record as “approximately two thirds”. Moreover, in series [3] (phase II trial), the overall response rate is recorded as 28%.
As for `COc1cc2ncnc(Oc3cccc(NC(=O)Nc4cc(C(C)(C)C(F)(F)F)on4)c3)c2cc1OC.Cl` [RXDX-105, 1-(3-(6,7-dimethoxyquinazolin-4-yloxy)phenyl)-3-(5-(1,1,1-trifluoro-2-methylpropan-2-yl)isoxazol-3-yl)urea hydrochloride], the “apoptosis” value with LC-2/ad cells was “induced apoptosis”; in the series with TT cells it was “no cleavage of caspase-3 and PARP”. In addition, in the series on HUVEC cells, the “growth inhibitory activity toward HUVEC cells” value is “no growth inhibitory activity”.
`CCc1cc2c(cc1N1CCC(N3CCOCC3)CC1)C(C)(C)c1[nH]c3cc(C#N)ccc3c1C2=O` [alectinib]: the IC50 in series [1] is 0.204 µM; in the series on TT cells (RET C634W), 0.09 µM. For the same compound, in series [2], the “ERK and MEK phosphorylation” value was “neither RXDX-105 nor alectinib treatment showed detectable change”. The “apoptosis” value in the series with LC-2/ad cells was “induced apoptosis”; in the series with TT cells, “no cleavage of caspase-3 and PARP was seen in the TT cells, except for the higher doses of alectinib”.

(Values after publication PMC5477238 (Clinical cancer research : an official journal of the …, 2016).)
